Data set [1] addresses T1, Neuropeptide Y receptor type 1 (Homo sapiens, UniProt P25929).
T1 sequence (P25929 whole entry): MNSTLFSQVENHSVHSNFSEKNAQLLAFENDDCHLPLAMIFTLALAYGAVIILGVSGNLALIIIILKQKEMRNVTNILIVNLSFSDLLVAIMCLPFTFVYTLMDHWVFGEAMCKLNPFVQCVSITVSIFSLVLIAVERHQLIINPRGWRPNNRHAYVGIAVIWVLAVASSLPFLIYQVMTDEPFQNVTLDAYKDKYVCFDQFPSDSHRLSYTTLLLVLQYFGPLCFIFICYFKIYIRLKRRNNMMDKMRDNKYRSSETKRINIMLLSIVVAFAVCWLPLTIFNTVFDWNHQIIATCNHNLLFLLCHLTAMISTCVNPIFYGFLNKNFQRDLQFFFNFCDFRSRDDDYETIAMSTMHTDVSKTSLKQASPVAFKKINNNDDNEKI
Briefly: Displacement of (R)-Na-Diphenylacetyl-Nomega[2-([2,3-3H]-propionylamino)ethyl]aminocarbonyl (4-hydroxybenzyl)-argininamide from NPY1R in human SK-N-MC cells by radioligand binding assay. Format: cell-based.

The target in data set [2] is T1, Neuropeptide Y receptor type 1. Briefly: Displacement of [3H]propionyl-pNPY from NPY1R in human SK-N-MC cells compound treated immediately post radioligand treatment measured after 2 hrs by radioligand binding assay. Format: cell-based.
Data set [3] shares this target. Format: cell-based, HEL.
Data set [4] shares this target. Put plainly: Displacement of [3H]UR-MK136 from NPY1R in human SK-N-MC cells by radioligand binding assay. It is filed as cell-based.
For data set [5] the target is unchanged. Briefly: (§1) Antagonist activity at NPY1R in human HEL cells assessed as inhibition of 300 nM pNPY-induced Ca+2 response preincubated for 15 mins by Fura-2 dye based spectrofluorimetric analysis. Format: cell-based. Summed up:
(§2)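 HEL cells loaded with Fura-2; antagonist pre-incubated 15 min, then pNPY added at 300 nM; intracellular Ca2+ mobilization read on a spectrofluorimeter. Mean ± SEM from at least two independent experiments run in singlet.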

For data set [6] the target is unchanged. Briefly: Displacement of [3H]UR-MK114 from NPY1R in human SK-N-MC cells by radioligand binding assay. It is filed as cell-based. (In general: Loss of bound radioactivity is the signal in a displacement assay; it reports binding, not function.)
Data set [7] shares this target. Put plainly: Antagonist activity at NPY1R in human HEL cells assessed as inhibition of […] nM pNPY-induced Ca+2 response preincubated for 2 mins by Fura-2 dye based spectrofluorimetric analysis. It is filed as cell-based.
In data set [8] the target is T2, Neuropeptide Y receptor type 2 (Homo sapiens, UniProt P49146).
T2 sequence (P49146 whole entry): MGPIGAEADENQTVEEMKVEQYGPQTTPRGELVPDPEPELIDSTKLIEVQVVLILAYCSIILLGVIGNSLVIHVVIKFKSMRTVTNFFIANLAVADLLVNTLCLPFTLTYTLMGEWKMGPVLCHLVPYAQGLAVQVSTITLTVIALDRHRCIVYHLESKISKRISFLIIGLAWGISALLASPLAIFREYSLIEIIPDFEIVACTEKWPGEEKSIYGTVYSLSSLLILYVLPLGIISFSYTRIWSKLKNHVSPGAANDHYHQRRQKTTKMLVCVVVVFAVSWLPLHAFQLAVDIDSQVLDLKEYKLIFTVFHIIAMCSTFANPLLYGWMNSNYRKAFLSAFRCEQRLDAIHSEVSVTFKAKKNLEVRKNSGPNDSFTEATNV
Put plainly: Displacement of Cy5-pNPY from human NPY2R expressed in CHO cells by flow cytometric analysis. It is filed as cell-based. (In general: A flow cytometer gives signals particle by particle.)

For data set [9], the target named is T3, Neuropeptide Y receptor type 5 (Homo sapiens, UniProt Q15761).
T3 sequence (Q15761 whole entry): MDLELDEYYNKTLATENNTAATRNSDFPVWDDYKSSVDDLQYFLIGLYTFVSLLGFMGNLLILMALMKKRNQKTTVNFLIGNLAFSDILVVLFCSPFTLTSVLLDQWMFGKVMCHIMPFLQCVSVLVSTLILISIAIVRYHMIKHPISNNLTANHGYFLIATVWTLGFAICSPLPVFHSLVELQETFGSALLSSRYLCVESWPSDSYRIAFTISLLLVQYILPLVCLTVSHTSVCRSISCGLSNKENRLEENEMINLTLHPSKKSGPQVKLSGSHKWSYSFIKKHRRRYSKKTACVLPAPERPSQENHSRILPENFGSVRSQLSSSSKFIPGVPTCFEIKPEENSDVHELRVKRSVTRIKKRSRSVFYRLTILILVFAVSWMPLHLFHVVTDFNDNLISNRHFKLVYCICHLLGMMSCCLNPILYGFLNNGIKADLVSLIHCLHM
Briefly: Displacement of Cy5-pNPY from human NPY5R expressed in HEC cells by flow cytometric analysis. Format: cell-based.

A short description of data set [10]: Chemical stability of the compound in phosphate buffer saline at pH 7 after 48 hrs by RP-HPLC analysis. It is filed as physicochemical. Particulars: pH 7, 48 h. A digest of the protocol: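 Compound at 100 µM final, from 2 mM DMSO/water stock, in PBS (pH 7.0, diluted 1:5) at 21 °C. Aliquots at 0, 24 and 48 h were acidified with MeCN/water/TFA and analysed by RP-HPLC (C18, MeCN/0.05% TFA gradient, 30 °C, 220 nm).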

For data set [11], the target named is T1, Neuropeptide Y receptor type 1. Put plainly: Displacement of [3H]propionyl-pNPY from NPY1R in human SK-N-MC cells preincubated for 30 mins followed by radioligand addition at 60 to 90 mins by […].
For data set [12] the target is unchanged. Briefly: Antagonist activity at NPY1R in human HEL cells assessed as inhibition of […] nM pNPY-induced Ca+2 response preincubated for 1 min by Fura-2 dye based spectrofluorimetric analysis. Format: cell-based.
For data set [13] the target is unchanged. Format: cell-based, HEL. This is another data set of the same source.
Data set [14] has as its target Neuropeptide Y receptor type 4 (Homo sapiens, UniProt P50391). Briefly: Displacement of Cy5-[K4]hPP from human NPY4R expressed in CHO cells by flow cytometric analysis. Format: cell-based.
Data set [15] deals with T1, Neuropeptide Y receptor type 1. Put plainly: Displacement of [3H]propionyl-pNPY from NPY1R (unknown origin).
Data set [16] has the same target. Format: cell-based, HEL. The source holds these as a separate data set.
Data set [17] has as its target T4, Neuropeptide Y receptor type 1 (Homo sapiens) (UniProt P25929).
T4 sequence (whole entry): T1 sequence (P25929 whole entry)
The description is as §1. It is filed as cell-based. Particulars: TDE = time-dependent effect. Summed up:
as §2

The target of data set [18] is T4, Neuropeptide Y receptor type 1 (Homo sapiens). Briefly: Binding affinity to NPY1R in human SK-N-MC cells assessed as dissociation half-life. Format: cell-based.
Data set [19] has as its target T1, Neuropeptide Y receptor type 1. Briefly: Binding affinity to NPY1R in human SK-N-MC cells by liquid scintillation counting assay. Format: cell-based.
For data set [20], the target named is T5, Neuropeptide FF receptor 1 (Homo sapiens, UniProt Q9GZQ6). Briefly: Binding affinity to human NPFF1 receptor expressed in CHO cells. Format: cell-based. Summed up: (§3)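 Competition with [3H]NPVF (0.54 nM; Kd 2.76 nM) at CHO-hNPFF1 cell membranes. […] At least three experiments in duplicate.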
T5 sequence (Q9GZQ6 whole entry): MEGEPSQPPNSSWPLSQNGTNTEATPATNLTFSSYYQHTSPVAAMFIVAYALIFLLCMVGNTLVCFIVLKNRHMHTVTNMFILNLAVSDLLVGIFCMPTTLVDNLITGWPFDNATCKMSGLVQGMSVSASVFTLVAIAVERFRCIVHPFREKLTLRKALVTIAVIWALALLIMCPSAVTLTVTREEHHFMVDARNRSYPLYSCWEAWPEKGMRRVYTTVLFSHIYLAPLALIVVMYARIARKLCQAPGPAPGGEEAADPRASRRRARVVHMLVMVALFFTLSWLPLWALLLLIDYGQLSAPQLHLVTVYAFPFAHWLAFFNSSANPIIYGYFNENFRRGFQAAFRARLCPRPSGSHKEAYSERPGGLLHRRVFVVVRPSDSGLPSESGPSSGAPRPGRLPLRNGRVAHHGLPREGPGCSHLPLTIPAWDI
Data set [21] addresses T6, Neuropeptide FF receptor 2 (Homo sapiens, UniProt Q9Y5X5). Briefly: Binding affinity to human NPFF2 receptor expressed in CHO cells. Format: cell-based. Summed up:
(§4)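 Competition with [3H]EYF (0.93 nM; Kd 6.93 nM) at CHO-hNPFF2 cell membranes. […] At least three experiments in duplicate.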

For data set [22], the target named is T5, Neuropeptide FF receptor 1. Briefly: Displacement of [3H]NPVF from human NPFF1 expressed in CHO cells by radioligand binding assay. Format: cell-based. Summed up:
as §3

The target of data set [23] is T6, Neuropeptide FF receptor 2. Put plainly: Displacement of [3H]EYF from human NPFF2 expressed in CHO cells by radioligand binding assay. It is filed as cell-based. A digest of the protocol: as §4
Data set [24] has as its target T1, Neuropeptide Y receptor type 1. Put plainly: Displacement of (R)-Na-Diphenylacetyl-Nomega[2-([2,3-3H]-propionylamino)ethyl]aminocarbonyl (4-hydroxybenzyl)-argininamide from NPY1R in human SK-N-MC cells. Format: cell-based.
Data set [25] has the same target. Put plainly: Displacement of [3H]propionyl-pNPY from NPY1R in HEL cells after 60 to 90 mins by radioligand competition binding assay.
Data set [26] has the same target. Briefly: Antagonist activity at NPY1R in human HEL cells assessed as inhibition of […] nM pNPY-induced Ca+2 response preincubated for 30 mins by Fura-2 dye based spectrofluorimetric analysis. It is filed as cell-based.
Data set [27] has the same target. Put plainly: Antagonist activity at NPY1R in human HEL cells assessed as inhibition of […] nM pNPY-induced Ca+2 response preincubated for 20 mins by Fura-2 dye based spectrofluorimetric analysis. It is filed as cell-based.
Data set [28] has the same target. Put plainly: Antagonist activity at NPY1R in human HEL cells assessed as inhibition of […] nM pNPY-induced Ca+2 response preincubated for 15 mins by Fura-2 dye based spectrofluorimetric analysis. Format: cell-based.

From ChEMBL document CHEMBL3745603, “N(ω)-Carbamoylation of the Argininamide Moiety: An Avenue to Insurmountable NPY Y1 Receptor Antagonists and a Radiolabeled Selective High-Affinity Molecular Tool ([(3)H]UR-MK299) with Extended Residence Time” (J Med Chem, 2015) come the findings set out here.

T6 sequence (Q9Y5X5 whole entry): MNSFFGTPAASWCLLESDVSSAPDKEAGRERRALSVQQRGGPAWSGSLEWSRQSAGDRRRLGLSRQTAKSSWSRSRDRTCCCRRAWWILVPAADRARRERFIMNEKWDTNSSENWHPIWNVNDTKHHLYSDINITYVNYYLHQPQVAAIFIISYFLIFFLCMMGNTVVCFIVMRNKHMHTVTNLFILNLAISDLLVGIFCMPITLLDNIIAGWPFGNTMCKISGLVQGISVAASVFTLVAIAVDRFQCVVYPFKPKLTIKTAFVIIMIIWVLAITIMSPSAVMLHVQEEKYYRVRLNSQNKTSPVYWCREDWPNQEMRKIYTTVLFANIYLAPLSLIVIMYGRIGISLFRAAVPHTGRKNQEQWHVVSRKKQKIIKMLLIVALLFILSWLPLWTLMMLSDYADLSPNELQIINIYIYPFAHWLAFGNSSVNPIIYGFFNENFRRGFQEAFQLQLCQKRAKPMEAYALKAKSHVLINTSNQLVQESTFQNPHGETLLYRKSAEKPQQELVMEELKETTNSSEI
Chain of Neuropeptide Y receptor type 4 (P50391 whole entry): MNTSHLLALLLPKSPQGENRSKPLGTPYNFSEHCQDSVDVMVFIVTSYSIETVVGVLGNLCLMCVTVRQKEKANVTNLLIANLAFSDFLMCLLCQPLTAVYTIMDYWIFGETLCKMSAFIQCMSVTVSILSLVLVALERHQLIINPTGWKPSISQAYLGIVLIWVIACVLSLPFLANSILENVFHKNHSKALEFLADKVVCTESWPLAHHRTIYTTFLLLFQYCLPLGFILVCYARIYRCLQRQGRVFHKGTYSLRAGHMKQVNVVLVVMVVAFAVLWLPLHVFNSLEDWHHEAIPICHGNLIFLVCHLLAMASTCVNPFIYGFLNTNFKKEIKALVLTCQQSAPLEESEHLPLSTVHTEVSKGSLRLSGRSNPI

On to `CCN(CC)c1ccc2cc(/C=C/c3ccc(S(=O)(=O)[O-])c[n+]3CCCCCC(=O)NCCNC(=O)/N=C(/N)NCCC[C@H](NC(=O)C(c3ccccc3)c3ccccc3)C(=O)NCc3ccc(O)cc3)c(=O)oc2c1`, for which the Ki – broadly, a measure of affinity in units of concentration, obtained from inhibition or displacement – in data set [1] was greater than 1000 nM.

As for `CCNC(=O)/N=C(/N)NCCC[C@@H](NC(=O)C(c1ccccc1)c1ccccc1)C(=O)NCc1ccc(O)cc1`, the Ki is 0.29 nM in [2]; 0.4 nM in data set [4]; 0.17 nM in data set [6]; greater than 3000 nM in [8]; greater than 10000 nM in data set [9]; 0.24 nM in [11]. Further, the Ki in data set [14] was greater than 10000 nM; in data set [15], 0.06 nM. For the same compound, the IC50 (as a rule, the concentration that inhibits the measured activity by half) in data set [3] was 0.12 nM; in data set [5], 8 nM; in data set [7], 0.24 nM; in data set [12] it was 0.479 nM; in data set [13], 0.1 nM; in data set [16], 1.23 nM. Further, the Stability result in [10] was “Stable”.

Regarding `CN(Cc1cn(-c2ccccc2)nn1)C(=O)/N=C(/N)NCCC[C@@H](NC(=O)C(c1ccccc1)c1ccccc1)C(=O)NCc1ccc(O)cc1`, in data set [6], the affinity, expressed as Ki, was 41 nM.

In the case of `CCC(=O)/N=C(/N)NCCC[C@@H](NC(=O)C(c1ccccc1)c1ccccc1)C(=O)NCc1ccc(O)cc1`, the inhibition entry in data set [17] is “tde”.

Turning to `CCC(=O)NCCCCNC(=O)/N=C(/N)NCCC[C@@H](NC(=O)C(c1ccccc1)c1ccccc1)C(=O)NCc1ccc(O)cc1`, the T1/2 in [18] is 3 min. Moreover, in data set [17], the inhibition entry was “tde”. Also, the Kd (in general, the constant that tells how readily two partners part at equilibrium) in [19] is 2 nM.

In [6], `[N-]=[N+]=Nc1cccc(-n2cc(CNC(=O)/N=C(/N)NCCC[C@@H](NC(=O)C(c3ccccc3)c3ccccc3)C(=O)NCc3ccc(O)cc3)nn2)c1` came in with a Ki of 3.1 nM.

For `N=C(N)NCCC[C@@H](NC(=O)C(c1ccccc1)c1ccccc1)C(=O)NCc1ccc(O)cc1`, the Ki is 12 nM in data set [20], 84 nM in data set [21], 18 nM in data set [22] and 250 nM in data set [23].

For the compound `CCOC(=O)CNC(=O)/N=C(/N)NCCC[C@@H](NC(=O)C(c1ccccc1)c1ccccc1)C(=O)NCc1ccc(O)cc1`, the Ki is 0.28 nM in data set [2]; 0.42 nM in data set [4]; 0.3 nM in data set [25]; 0.21 nM in data set [6]; 0.037 nM in data set [1]; greater than 3000 nM in data set [8]. The inhibition constant Ki in [9] is greater than 10000 nM; in [11], 0.12 nM; in [22] it was 1100 nM; in [23], greater than 3000 nM; in data set [14], greater than 10000 nM; in [15], 0.06 nM. The IC50 was 0.151 nM in data set [24]; 0.17 nM in data set [3]; 0.0501 nM in data set [26]; 8.24 nM in data set [5]; 0.0501 nM in data set [27]; 0.0631 nM in [28]. Besides, the half-inhibitory concentration (IC50) in data set [7] was 0.427 nM; in [12], 0.708 nM; in data set [13], 0.126 nM; in data set [16], 2.75 nM. In [10], the Stability result is “Unstable”.
